For series [1] the following is noted: phase II, NCT00473928 and NCT01157065; cited from earlier work.
A short description of series [2]: Apparent solubility by absorbance at 280 nm. It counts as physicochemical. As to conditions: PBS pH 7.4, absorbance at 280 nm. The gist of the method: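 About 1 mg test peptide in 200 μL PBS pH 7.4; upper reportable limit 5 mg/mL. Vortexed 30 s, centrifuged 13000g for 5 min. Supernatant A280 converted to concentration by Beer–Lambert, using extinction coefficients from each peptide's Trp and Tyr count. Samples kept at 4 °C and re-read at 24 and 48 h. Mean and standard deviation of three readings per sample.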

Another series concerns the target complement C3 (Homo sapiens, UniProt P01024). The experiment in a line: Complement inhibition across biochemical and functional assays. Conditions: C3b ELISA, C5b-9 ELISA, hemolytic assay. In general terms: ELISA stands for enzyme-linked immunosorbent assay.

Positions of bridges follow the written chain, without caps; N, C: chain ends. Residues, ends and D or L forms follow the SMILES beside them.

We go through seven compounds from article PMC4306506 (Journal of Medicinal Chemistry, 2014).

Sequence of complement C3 (P01024 23-667 limits assumed): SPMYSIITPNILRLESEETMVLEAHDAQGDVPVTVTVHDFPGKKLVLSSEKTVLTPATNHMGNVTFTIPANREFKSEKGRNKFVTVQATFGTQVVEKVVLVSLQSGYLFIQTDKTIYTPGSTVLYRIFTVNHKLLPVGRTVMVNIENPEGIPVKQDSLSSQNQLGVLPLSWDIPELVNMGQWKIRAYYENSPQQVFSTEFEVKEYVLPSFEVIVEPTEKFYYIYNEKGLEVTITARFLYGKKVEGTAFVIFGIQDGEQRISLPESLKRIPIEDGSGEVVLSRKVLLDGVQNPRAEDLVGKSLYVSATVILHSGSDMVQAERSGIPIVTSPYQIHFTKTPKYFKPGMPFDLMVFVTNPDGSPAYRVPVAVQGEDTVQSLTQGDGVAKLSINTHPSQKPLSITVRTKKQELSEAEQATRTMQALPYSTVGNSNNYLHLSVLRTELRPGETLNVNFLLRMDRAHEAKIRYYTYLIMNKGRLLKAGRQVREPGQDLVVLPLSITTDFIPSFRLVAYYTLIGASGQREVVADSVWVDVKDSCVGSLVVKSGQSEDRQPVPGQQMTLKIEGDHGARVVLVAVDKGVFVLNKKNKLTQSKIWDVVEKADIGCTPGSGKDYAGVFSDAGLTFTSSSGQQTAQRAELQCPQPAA
Sequence of complement C3 (P01024 672-1663 partner limits assumed): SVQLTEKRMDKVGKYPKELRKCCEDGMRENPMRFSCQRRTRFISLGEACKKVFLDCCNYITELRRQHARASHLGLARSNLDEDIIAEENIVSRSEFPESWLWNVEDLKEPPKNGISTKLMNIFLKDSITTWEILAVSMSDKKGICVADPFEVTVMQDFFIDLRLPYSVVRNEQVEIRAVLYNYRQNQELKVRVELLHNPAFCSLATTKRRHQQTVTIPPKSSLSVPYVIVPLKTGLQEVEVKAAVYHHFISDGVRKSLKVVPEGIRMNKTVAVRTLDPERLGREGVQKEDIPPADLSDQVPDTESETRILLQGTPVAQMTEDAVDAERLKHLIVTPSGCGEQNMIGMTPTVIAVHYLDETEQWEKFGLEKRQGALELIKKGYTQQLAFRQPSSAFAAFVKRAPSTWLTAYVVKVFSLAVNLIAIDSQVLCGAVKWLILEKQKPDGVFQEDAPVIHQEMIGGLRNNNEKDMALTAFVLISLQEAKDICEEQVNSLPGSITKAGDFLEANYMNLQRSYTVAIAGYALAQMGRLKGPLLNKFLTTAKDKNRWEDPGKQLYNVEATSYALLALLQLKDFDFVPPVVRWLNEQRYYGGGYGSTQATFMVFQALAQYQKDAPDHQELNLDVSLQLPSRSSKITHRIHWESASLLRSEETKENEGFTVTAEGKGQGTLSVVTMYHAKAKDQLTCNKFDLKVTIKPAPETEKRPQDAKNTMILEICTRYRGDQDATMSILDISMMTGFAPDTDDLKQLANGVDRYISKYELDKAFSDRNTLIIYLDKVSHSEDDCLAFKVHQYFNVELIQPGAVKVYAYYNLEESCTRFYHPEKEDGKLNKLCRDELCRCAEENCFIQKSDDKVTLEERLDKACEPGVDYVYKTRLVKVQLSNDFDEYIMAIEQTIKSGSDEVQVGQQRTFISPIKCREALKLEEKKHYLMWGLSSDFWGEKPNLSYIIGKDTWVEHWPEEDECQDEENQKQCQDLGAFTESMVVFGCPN

Take `CC[C@H](C)[C@H](NC(C)=O)C(=O)N[C@H]1CSSC[C@@H](C(=O)N[C@H](C(N)=O)[C@@H](C)O)NC(=O)[C@H](CCCNC(=N)N)NC(=O)[C@H](Cc2c[nH]cn2)NC(=O)[C@H](C)NC(=O)CNC(=O)[C@H](Cc2c[nH]c3ccccc23)NC(=O)[C@H](CC(=O)O)NC(=O)[C@H](CCC(N)=O)NC(=O)[C@H](Cc2cn(C)c3ccccc23)NC(=O)[C@H](C(C)C)NC1=O` [meW4A9, Ac- ICV{meW}QDWG A HRCT-NH2]: in series [1], the “Retinal thickness in AMD patients in comparison to ranibizumab” value is “did not yield reduced retinal thickness”. For `CC(=O)N[C@@H](CC(N)=O)C(=O)N[C@@H](CC(N)=O)C(=O)N[C@@H](CC(C)C)C(=O)N[C@H]1CSSC[C@@H](C(=O)N[C@H](C(N)=O)[C@@H](C)O)NC(=O)[C@H](CCCNC(=N)N)NC(=O)[C@H](Cc2c[nH]cn2)NC(=O)[C@H](C)NC(=O)CNC(=O)[C@H](Cc2c[nH]c3ccccc23)NC(=O)[C@H](CC(=O)O)NC(=O)[C@H](CCC(N)=O)NC(=O)[C@H](Cc2c[nH]c3ccccc23)NC(=O)[C@H](C(C)C)NC1=O` [Peptide 7, Ac-NNLCV W QDWG A HRCT-NH2] (Ac-NNLCVWQDWGAHRCT-NH2; disulfide 4-14), in series [2], the “Solubility, in words” value is recorded as “greatly improved aqueous solubility”. In addition, at complement C3, the “Complement inhibitory activity relative to controls, in words” value is on record as “inhibitory activity similar to meW4A9”. The corresponding values for `CC[C@H](C)[C@H](NC(C)=O)C(=O)N[C@H]1CSSC[C@@H](C(=O)N[C@H](C(N)=O)[C@@H](C)O)NC(=O)[C@H](CCCNC(=N)N)NC(=O)[C@H](Cc2c[nH]cn2)NC(=O)[C@](C)(CC)NC(=O)CNC(=O)[C@H](Cc2c[nH]c3ccccc23)NC(=O)[C@H](CC(=O)O)NC(=O)[C@H](CCC(N)=O)NC(=O)[C@H](Cc2c[nH]c3ccccc23)NC(=O)[C@H](C(C)C)NC1=O` [Peptide 5, Ac- ICV W QDWG{Sea}HRCT-NH2] are “greatly improved aqueous solubility” and “inhibitory activity similar to meW4A9”.

Regarding `CC[C@H](C)[C@H](NC(C)=O)C(=O)N[C@H]1CSSC[C@@H](C(=O)N[C@H](C(N)=O)[C@@H](C)O)NC(=O)[C@H](CCCNC(=N)N)NC(=O)[C@H](Cc2c[nH]cn2)NC(=O)[C@@](C)(CC)NC(=O)CNC(=O)[C@H](Cc2c[nH]c3ccccc23)NC(=O)[C@H](CC(=O)O)NC(=O)[C@H](CCC(N)=O)NC(=O)[C@H](Cc2c[nH]c3ccccc23)NC(=O)[C@H](C(C)C)NC1=O` [Peptide 3, Ac- ICV W QDWG{Rea}HRCT-NH2], the “Solubility, in words” value in series [2] is “greatly improved aqueous solubility”. The “Complement inhibitory activity relative to controls, in words” value at complement C3 is “inhibitory activity similar to meW4A9”.

For the compound `C=CC[C@@]1(C)NC(=O)CNC(=O)[C@H](Cc2c[nH]c3ccccc23)NC(=O)[C@H](CC(=O)O)NC(=O)[C@H](CCC(N)=O)NC(=O)[C@H](Cc2c[nH]c3ccccc23)NC(=O)[C@H](C(C)C)NC(=O)[C@@H](NC(=O)[C@@H](NC(C)=O)[C@@H](C)CC)CSSC[C@@H](C(=O)N[C@H](C(N)=O)[C@@H](C)O)NC(=O)[C@H](CCCNC(=N)N)NC(=O)[C@H](Cc2c[nH]cn2)NC1=O` [Peptide 4, Ac- ICV W QDWG{Aal}HRCT-NH2], in series [2], the “Solubility, in words” value is on record as “greatly improved aqueous solubility”. For the same compound, the “Complement inhibitory activity relative to controls, in words” value at complement C3 was “inhibitory activity similar to meW4A9”. The corresponding values for `CC[C@H](C)[C@H](NC(=O)[C@H](CO)NC(=O)[C@H](CCCNC(=N)N)NC(C)=O)C(=O)N[C@H]1CSSC[C@@H](C(=O)N[C@H](C(N)=O)[C@@H](C)O)NC(=O)[C@H](CCCNC(=N)N)NC(=O)[C@H](Cc2c[nH]cn2)NC(=O)[C@H](C)NC(=O)CNC(=O)[C@H](Cc2c[nH]c3ccccc23)NC(=O)[C@H](CC(=O)O)NC(=O)[C@H](CCC(N)=O)NC(=O)[C@H](Cc2c[nH]c3ccccc23)NC(=O)[C@H](C(C)C)NC1=O` [Peptide 9, Ac-RSICV W QDWG A HRCT-NH2] are “greatly improved aqueous solubility” and “inhibitory activity similar to meW4A9”. `CC(=O)N[C@@H](CC(N)=O)C(=O)N[C@@H](CCCNC(=N)N)C(=O)N[C@@H](CC(C)C)C(=O)N[C@H]1CSSC[C@@H](C(=O)N[C@H](C(N)=O)[C@@H](C)O)NC(=O)[C@H](CCCNC(=N)N)NC(=O)[C@H](Cc2c[nH]cn2)NC(=O)[C@H](C)NC(=O)CNC(=O)[C@H](Cc2c[nH]c3ccccc23)NC(=O)[C@H](CC(=O)O)NC(=O)[C@H](CCC(N)=O)NC(=O)[C@H](Cc2c[nH]c3ccccc23)NC(=O)[C@H](C(C)C)NC1=O` [Peptide 8, Ac-NRLCV W QDWG A HRCT-NH2] (Ac-NRLCVWQDWGAHRCT-NH2; disulfide 4-14): the “Solubility, in words” value in series [2] is “greatly improved aqueous solubility”. The “Complement inhibitory activity relative to controls, in words” value at complement C3 is on record as “inhibitory activity similar to meW4A9”.
